A selection: hits, their analogues and other compounds. The true share with any hit is near 2.5%.
HKDC1 inh: blocks human hexokinase HKDC1 activity; inhibition, % at 20 µM; recombinant HKDC1, G6PDH/diaphorase resazurin coupled fluorescence; Q2TB90; AID 493160; 340,000 tested, 0.16% active;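 active = inhibition above about 35% when tested at 20 µM, limit read from the data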;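 note: plate controls were DMSO wells with enzyme for no effect and DMSO wells lacking enzyme for full effect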
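Test system: Recombinant HKDC1 (HK5) hexokinase enzyme, produced in-house | Input: HKDC1 at 5 µg/mL | Buffer or medium: Tris pH 8.0 buffer with MgCl2, Tween-20, BSA, BME | Schedule: 90 min reaction incubation at room temperature, dark | Technique: Resazurin-to-resorufin fluorescence via G6PDH and diaphorase coupling, 525/613 nm | Controls: DMSO wells with and without enzyme mix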
PGE2 EP2 inh: EP2 receptor (human) inhibition; 260,000 tested, 0.52% active; inhibition, % at 25 µM; AID 1422; C6 glioma cells expressing human EP2, cAMP TR-FRET; cells stimulated with saturating PGE2;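 active = percent inhibition above 40 after rounding to a whole number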;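 note: rat C6 glioma host cells with rolipram phosphodiesterase inhibitor present; the protocol text gives 20 µM as final concentration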
EP2 mod: modulators of human EP2 prostaglandin E2 receptor; EP2-expressing cells, cAMP HTRF FRET, PGE2 co-stimulation; induction, % at 25 µM; 260,000 tested, 0.83% active; AID 940;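 active = compounds whose cAMP rise, as percent of the full-agonist control response, exceeds 60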;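 note: rat C6 glioma line stably carrying human EP2 under a CMV promoter; the protocol text gives 20 µM as final concentration; 100% = response of wells given 1 µM PGE2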
Tb hexokinase: T. brucei hexokinase 1 inhibition; recombinant TbHK1, G6PDH-coupled NADH A340; inhibition, % at 10 µM; 220,000 tested, 0.11% active; AID 1430;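 active = inhibition of 50% or more in the single-dose primary screen; inactive = inhibition below 50%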
PfG6PD inh: PfG6PD (Plasmodium falciparum) enzyme inhibition; inhibition, % at 20 µM; PfGluPho enzyme, NADPH resazurin-diaphorase fluorescence; 350,000 tested, 0.78% active;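 active = inhibition reaching at least a set limit at 20 µM in the primary screen, cut at about 59% in these data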;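 note: 0% = DMSO wells with substrate and 100% = DMSO wells lacking glucose-6-phosphate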
PHOSPHO1 inh: PHOSPHO1 (human) inhibition; Q8TCT1; recombinant PHOSPHO1, absorbance phosphatase assay; inhibition, % at 13.3 µM; 290,000 tested, 1.1% active; in the data active = inhibition above about 60%
PfGluPho conf: PfG6PD inhibition, single-dose confirmed; recombinant PfGluPho, NADPH-diaphorase-resazurin fluorescence; inhibition, % at 20 µM; shares compounds with PfG6PD inh; AID 504753; 2,400 tested, 34% active;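 active = inhibition of at least 50% at 20 µM in any single replicate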;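 note: 0% = DMSO with substrate and 100% = DMSO lacking glucose-6-phosphate substrate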
Diaphorase 10uM: inhibits diaphorase or oxidizes, flagging false PfG6PD hits; 820 tested, 39% active; shares compounds with PfG6PD inh; diaphorase-coupled resazurin reduction, fluorescence, NADPH 10 uM; inhibition, % at 20 µM;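 active = average inhibition reaching 50% or more with the compound at 20 µM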;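 note: resorufin red fluorescence formed as diaphorase reduces resazurin using NADPH; 0% = DMSO with enzyme and 100% = DMSO without enzyme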
Diaphorase 30uM: counter-screen for P. falciparum G6PD inhibitors: diaphorase inhibitors, oxidizers. shares compounds with PfG6PD inh. Diaphorase/resazurin coupled assay, resorufin fluorescence, 30 uM NADPH. inhibition, % at 20 µM. 820 tested, 29% active. AID 504863;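 active = inhibition averaging 50% or more, tested at 20 µM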;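 note: 0% = DMSO with enzyme and 100% = DMSO wells lacking diaphorase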
Numbers without * were called inactive; · = no result shown.

SMILES	HKDC1 inh	PGE2 EP2 inh	EP2 mod	Tb hexokinase	PfG6PD inh	PHOSPHO1 inh	PfGluPho conf	Diaphorase 10uM	Diaphorase 30uM
CCN(CC)C(=O)CSc1nc(-c2cccs2)cc(-c2cccs2)c1C#N	3.9	9.4	34.5	4.3	70.0*	17.3	14.6	·	·
Cc1ccc(C)c(CSC2=NCCN2S(=O)(=O)c2ccccc2)c1	3.6	·	·	·	61.9*	33.5	-3.2	·	·
C=CCSc1nnc(NC(=O)c2ccc(Cl)nc2)s1	3.4	12.8	5.6	-41.2	82.2*	15.5	77.9*	71.8*	49.2
O=C1NC2=C(C(=O)N(CCN3CCCC3)C2)C(c2cccc(F)c2)N1 (stereo not given)	·	4.6	-7.4	·	·	·	·	·	·
N#Cc1cc2ccc(N3CCOCC3)cc2cc1C#N	19.6	30.1	·	-9.3	63.4*	2.8	28.6	·	·
COc1ccc(Br)cc1/C=N/NC(=O)CNC(=O)C1COc2ccccc2O1 (stereo not given)	11.5	·	·	·	119.1*	10.6	102.7*	97.0*	76.5*
Nc1nc2ccccc2n1/N=C/c1ccc(-c2ccccc2)o1	3.6	·	41.5	-13.6	79.8*	11.4	13.4	·	·
CC(=O)/C(N=Nc1cc2c(c([N+](=O)[O-])c1C)C(C)(C)CC2(C)C)=C(\C)O	4.0	8.1	48.8	-21.2	12.1	16.6	·	·	·
Cc1cccc(-n2c(-c3ccco3)nn(CC(=O)N3CCCCC3C)c2=O)n1 (stereo not given)	·	6.0	-18.4	·	·	·	·	·	·
Cc1oc2ncnc(N)c2c1C	-4.3	6.7	-1.9	19.6	3.8	-5.2	·	·	·
CCOC(=O)c1c(C)[nH]c(C)c1C(=O)COC(=O)/C=C/c1ccco1	8.6	·	·	·	81.6*	·	67.5*	73.7*	57.4*
Cc1cc2nc(CCN(Cc3cccnc3)C(=S)Nc3ccc(F)cc3)[nH]c2cc1C	4.5	11.6	-2.2	1.3	26.1	-4.2	·	·	·
CC[C@@H](Cn1ncc2ccccc2c1=O)NC(=O)CCc1nn(C)c(=O)c2ccccc12	·	7.1	-5.5	·	·	·	·	·	·
S=c1[nH]nc(-c2ccccc2)n1CC1CCCO1 (stereo not given)	-3.6	7.1	8.2	6.8	27.5	-12.2	·	·	·
O=C(CSc1cccc2cccnc12)N/N=C/c1ccc(F)cc1	8.9	13.7	-56.8	6.5	84.7*	29.0	64.9*	61.1*	53.8*
COc1ccccc1CN(Cc1ccnc(N2CCOCC2)n1)CC1CCCO1 (stereo not given)	·	0.3	20.7	·	·	·	·	·	·
O=C(Nc1cc(S(=O)(=O)N2CCOCC2)ccc1N1CCCC1)c1ccc2c(c1)S(=O)(=O)c1ccccc1C2=O	-12.3	7.7	-1.8	-3.5	74.4*	42.8	40.3	·	·
Cc1ccc2cc(CN(Cc3cccs3)C(=S)NC3CCCCC3)c(=O)[nH]c2c1	·	10.1	-47.0	·	·	·	·	·	·
C=C(C)Cn1c(SCc2ccccc2)nc2c1c(=O)[nH]c(=O)n2C	·	34.2	55.5	·	·	·	·	·	·
CCNC(=S)N(Cc1ccccc1)Cc1cc2ccc(C)c(C)c2[nH]c1=O	·	7.3	23.9	·	·	·	·	·	·
O=C(CSc1nnc2c(n1)[nH]c1ccccc12)Nc1cccc(S(=O)(=O)N2CCOCC2)c1	8.1	7.0	-4.7	5.9	62.3*	-153.2	15.9	·	·
O=C(CSc1nc2ccccc2c(=O)n1Cc1ccco1)Nc1ccc(Cl)c(C(F)(F)F)c1	·	8.8	-2.8	·	·	·	·	·	·
O=C(CS(=O)(=O)c1c[nH]c2ccccc12)Nc1ccc(F)cc1	-4.2	·	·	·	10.9	27.0	·	·	·
Cc1cccc(OCC(=O)NCC(=O)N/N=C/c2c(C)[nH]c3ccccc23)c1	-1.0	1.7	-15.7	-29.2	63.0*	34.7	26.4	·	·
COc1ccc(Nc2cc(C)c3ccccc3n2)cc1	1.0	0.7	4.6	-7.0	65.6*	8.9	-1.3	·	·
SMILES	HKDC1 inh	PGE2 EP2 inh	EP2 mod	Tb hexokinase	PfG6PD inh	PHOSPHO1 inh	PfGluPho conf	Diaphorase 10uM	Diaphorase 30uM
CCOC(=O)c1ccc(-n2c(N)c(C(=O)NCc3ccco3)sc2=S)cc1	-11.6	10.1	-26.7	-21.1	83.4*	-26.5	38.4	·	·
C=CCc1c(C)[nH]c2c(OC)cccc2c1=S	-5.4	7.5	-65.3	2.9	62.0*	-123.3	36.2	·	·
Cc1cccc(/N=C/c2c(O)[nH]c3ccccc23)n1	-3.9	11.1	-4.8	-30.3	65.0*	6.7	15.1	·	·
CCOC(=O)c1sc(=S)n(C)c1NC(=O)c1ccccc1	-12.5	4.8	31.4	-25.6	64.1*	25.3	27.7	·	·
COc1cc2c(cc1OC)C(=O)C(c1ccc3c(c1)OCO3)CC2 (stereo not given)	·	·	·	·	-4.3	·	·	·	·
COC(=O)c1ccc2nc(-c3ccc(S(C)(=O)=O)cc3)cn2c1	-4.6	4.3	-60.4	-5.1	2.1	36.7	·	·	·
Cc1ccc(-c2ccc(C(=O)NCc3ccc(Cl)cc3)o2)c2ccccc12	21.3	15.9	26.1	0.0	60.9*	-13.5	4.0	·	·
O=c1[nH]c(CN2CCN(c3ccc(O)cc3)CC2)nc2scc(-c3ccc(Cl)cc3)c12	18.9	5.7	-5.3	1.6	78.5*	-0.8	21.7	·	·
Cc1ccc(-n2c(COc3cccc4ccccc34)nnc2SCC(N)=O)cc1	·	9.5	-7.1	·	·	·	·	·	·
Oc1ccc(N2CCN(c3nc(-c4cccs4)nc4ccccc34)CC2)cc1	8.9	4.6	25.4	-18.1	60.4*	9.0	6.4	·	·
O=C(/C=C/c1ccc(-c2ccccc2)o1)c1ccccc1	8.7	9.1	18.7	15.1	111.3*	-11.0	4.9	·	·
CNC(=S)N(Cc1cccnc1)Cc1cc2cc3c(cc2[nH]c1=O)OCCO3	·	17.2	-14.0	·	·	·	·	·	·
Cn1c(=O)[nH]c(=O)c2c1nc(SCC(=O)O)n2CCc1ccccc1	-5.9	-0.4	-5.8	36.2	62.8*	91.4*	9.5	·	·
Cc1cccc2cc(CN(C(=O)c3cccs3)C3CCCC3)c(=O)[nH]c12	·	8.8	-27.1	·	·	·	·	·	·
COc1ccc(C(=O)N/N=C/c2c[nH]c3ccccc23)cc1	-0.7	·	·	·	6.7	44.9	·	·	·
CCOCCCn1c(=N)c(C(N)=S)cc2c(=O)n3cccc(C)c3nc21	1.5	13.0	16.4	-17.6	63.8*	20.9	7.5	·	·
Cc1ccc(/C=C/C(=O)NCCc2cccc(Cl)c2)o1	-3.6	·	·	·	62.5*	13.9	49.1*	-5.9	16.2
Cc1ccc(Cc2c(-c3ccc(F)cc3)nc3ccc(Cl)cn23)cc1	·	·	·	·	62.4*	·	-17.5	·	·
CC1=CC(=O)C(Sc2ccc(C)cc2)=CC1=O	·	·	·	·	123.9*	·	109.0*	90.5*	63.8*
CCOC(=O)C1CCN(C(=O)COC(=O)CSc2ccc([N+](=O)[O-])cc2)CC1	-0.4	·	·	·	42.3	·	·	·	·
Oc1ccc(N2CCN(CC(O)c3ccccc3)CC2)cc1 (stereo not given)	6.6	·	·	·	79.5*	35.1	26.3	·	·
Cc1cccc(OCCn2c(=S)[nH]c3ccccc32)c1	-10.1	10.8	52.4	10.1	68.2*	-21.6	32.0	·	·
